# Laboratory results: ChEMBL document CHEMBL4609993, “The architecture of hydrogen and sulfur σ-hole interactions explain differences in the inhibitory potency of C-β-d-glucopyranosyl thiazoles, imidazoles and an N-β-d glucopyranosyl tetrazole for human liver glycogen phosphorylase and offer new insights to structure-based design” (Bioorg Med Chem, 2020)
# Columns and labels:
# [1] = Inhibition of rabbit muscle GPa using Glc-1-P as substrate incubated for 15 mins; set-up: species or system Oryctolagus cuniculus
# [2] = molecular target: T1, Glycogen phosphorylase, liver form (Homo sapiens, UniProt P06737); test: Inhibition of human liver GPa using Glc-1-P as substrate incubated for 15 mins
# T1 sequence (P06737 whole entry): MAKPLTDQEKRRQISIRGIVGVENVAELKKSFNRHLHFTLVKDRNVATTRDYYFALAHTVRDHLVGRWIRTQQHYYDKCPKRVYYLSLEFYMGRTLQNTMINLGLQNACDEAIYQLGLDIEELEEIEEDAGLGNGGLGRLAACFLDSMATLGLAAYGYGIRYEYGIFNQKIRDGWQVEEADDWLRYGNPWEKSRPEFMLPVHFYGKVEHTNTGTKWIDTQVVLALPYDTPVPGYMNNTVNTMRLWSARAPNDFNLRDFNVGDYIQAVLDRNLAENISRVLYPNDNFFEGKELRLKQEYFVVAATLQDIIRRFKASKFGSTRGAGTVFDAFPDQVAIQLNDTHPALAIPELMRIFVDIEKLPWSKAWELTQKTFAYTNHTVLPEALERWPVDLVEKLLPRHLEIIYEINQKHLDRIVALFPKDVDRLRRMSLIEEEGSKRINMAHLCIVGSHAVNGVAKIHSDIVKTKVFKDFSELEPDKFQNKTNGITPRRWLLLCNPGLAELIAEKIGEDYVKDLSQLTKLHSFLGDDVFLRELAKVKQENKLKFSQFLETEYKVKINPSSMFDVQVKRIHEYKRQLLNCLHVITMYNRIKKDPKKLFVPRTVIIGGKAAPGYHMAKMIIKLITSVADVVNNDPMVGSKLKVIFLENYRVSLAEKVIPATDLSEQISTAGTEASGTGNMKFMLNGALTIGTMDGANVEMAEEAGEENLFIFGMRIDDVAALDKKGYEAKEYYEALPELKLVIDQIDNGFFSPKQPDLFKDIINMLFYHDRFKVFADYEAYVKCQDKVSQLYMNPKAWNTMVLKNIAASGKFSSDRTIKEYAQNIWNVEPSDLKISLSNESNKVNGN
# [3] = Inhibition of rabbit muscle GPb using alpha-D-glucose-1-phosphate as substrate by Lineweaver-Burk plot analysis; set-up: species or system Oryctolagus cuniculus
# [4] = molecular target: T2, Glycogen phosphorylase, liver form (Homo sapiens) (UniProt P06737); test: Inhibition of GP in human HepG2 cells assessed as reduction in GP activity at 100 uM incubated for 3 hrs by Bradford reagent based assay relative to control; format: cell-based
# T2 sequence (whole entry): T1 sequence (P06737 whole entry)
# How it was run: (§1)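 HepG2 cells were seeded at 1.0×10^6 per 60 mm dish and attached for 16–18 h. Glycogen was loaded for 16–18 h with 10 nM dexamethasone, 25 mM glucose and 100 nM insulin. Cells were then exposed to inhibitor or vehicle for 3 h in 5 mM glucose plus 100 nM glucagon. Lysates were sonicated in Tris pH 7.5/Triton/PMSF and cleared at 12,000 g. GP activity (nmol/min/mg, Bradford protein) came from a linear fit of 5 time points.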
# HepG2 [5] = test: Cytotoxicity against human HepG2 cells assessed as reduction in cell viability at 100 uM measured after 3 and 24 hrs by MTT assay; format: cell-based; conditions: hepg2, 24 h
# [6] = Inhibition of rabbit muscle GPb using Glc-1-P as substrate incubated for 15 mins; set-up: species or system Oryctolagus cuniculus
# How it was run: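 Recombinant or rabbit muscle GP assayed by an earlier method. Initial velocities were taken from pseudo-first-order rate constants via the first-order rate equation. Ki came from non-linear regression with explicit weighting of apparent Km against inhibitor concentration, using 4–5 inhibitor levels per compound spanning 1–300 μM.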
# [7] = molecular target: T2, Glycogen phosphorylase, liver form (Homo sapiens); test: Inhibition of GP in human HepG2 cells assessed as reduction in GP activity at 500 uM incubated for 3 hrs by Bradford reagent based assay relative to control; format: cell-based; how it was run: as §1
# [8] = Cytotoxicity against human HepG2 cells assessed as reduction in cell viability at 200 and 300 uM incubated for 3 hrs by MTT assay; format: cell-based; conditions: read-out: INH
# HepG2 [9] = test: Cytotoxicity against human HepG2 cells assessed as reduction in cell viability at >200 uM incubated for 24 hrs by MTT assay; format: cell-based; conditions: hepg2, 24 h
# [10] = molecular target: T2, Glycogen phosphorylase, liver form (Homo sapiens); test: Inhibition of GP in human HepG2 cells assessed as reduction in GP activity at 335 uM incubated for 3 hrs by Bradford reagent based assay relative to control; format: cell-based; how it was run: as §1
Compound,Ki [1],Ki [2],Ki [3],inhibition [4],Ki [6],inhibition [7],inhibition [10],Activity (HepG2 [5]),cytotoxicity at 3 h [8],Activity (HepG2 [9])
OC[C@H]1O[C@@H](c2csc(-c3ccccc3)n2)[C@H](O)[C@@H](O)[C@@H]1O,75.6 µM,172 µM,326 µM,,,,,,,
OC[C@H]1O[C@@H](c2c[nH]c(-c3ccc4ccccc4c3)n2)[C@H](O)[C@@H](O)[C@@H]1O,1.6 µM,3.2 µM,4.58 µM,60%,,,,Non-Toxic,,
OC[C@H]1O[C@@H](c2nc(-c3ccc4ccccc4c3)cs2)[C@H](O)[C@@H](O)[C@@H]1O,69.1 µM,78 µM,,,,,,,,
OC[C@H]1O[C@@H](c2csc(-c3ccc4ccccc4c3)n2)[C@H](O)[C@@H](O)[C@@H]1O,28 µM,43.6 µM,26.2 µM,,,< 25%,,,< 10%,Toxic
OC[C@H]1O[C@@H](c2nc(-c3ccccc3)n[nH]2)[C@H](O)[C@@H](O)[C@@H]1O,1.74 µM,,,,,,,,,

# More lines, in order of falling Ki [1], values ahead:
Ki [1],Ki [2],Ki [3],inhibition [4],Ki [6],inhibition [7],inhibition [10],Compound,Activity (HepG2 [5]),cytotoxicity at 3 h [8],Activity (HepG2 [9])
157 µM,180 µM,,,,,,OC[C@H]1O[C@@H](c2nc(-c3ccccc3)cs2)[C@H](O)[C@@H](O)[C@@H]1O,,,
146 µM,134 µM,,,162 µM,,,OC[C@H]1O[C@@H](n2nnc(-c3ccccc3)n2)[C@H](O)[C@@H](O)[C@@H]1O,,,
17.7 µM,25.9 µM,68.6 µM,,,60%,50%,OC[C@H]1O[C@@H](c2c[nH]c(-c3ccccc3)n2)[C@H](O)[C@@H](O)[C@@H]1O,,,Toxic
